The source of these data is ChEMBL document CHEMBL3813641, “Prediction and verification of novel peptide targets of protein tyrosine phosphatase 1B” (Bioorg Med Chem, 2016).

Substrate in data set [1]: C[C@@H](O)[C@H](NC(=O)[C@@H](N)CO)C(=O)N[C@@H](CCC(=O)O)C(=O)N1CCC[C@H]1C(=O)N[C@@H](CCC(N)=O)C(=O)N1CCC[C@@H]1C(=O)N[C@@H](Cc1ccc(O)cc1)C(=O)N[C@@H](CCC(N)=O)C(=O)N1CCC[C@H]1C(=O)NCC(=O)N[C@@H](CCC(=O)O)C(=O)N[C@@H](CC(N)=O)C(=O)O
Put plainly: (§1) Substrate activity at recombinant human N-terminal His-tagged PTP1B (1 to 321 residues) expressed in Escherichia coli BL21(DE3) cells assessed as inorganic phosphate release after 30 mins by spectrophotometric method. The procedure, abridged: (§2)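 Synthetic phosphotyrosine peptides (N-acetylated, C-terminal amide, HPLC-purified) were incubated in vitro with purified PTP1B, and the released inorganic phosphate was detected with the EnzChek phosphate assay kit.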

Substrate in data set [2]: CC[C@H](C)[C@H](NC(=O)[C@@H]1CCCN1C(=O)[C@H](CO)NC(=O)[C@H](CCCCN)NC(=O)[C@H](Cc1ccc(O)cc1)NC(=O)[C@H]1CCCN1C(=O)[C@@H](NC(=O)[C@@H]1CCCN1C(=O)[C@H](CC(N)=O)NC(=O)[C@H](CCC(=O)O)NC(=O)[C@@H](N)CCC(N)=O)[C@@H](C)CC)C(=O)N[C@@H](CC(N)=O)C(=O)O
The description is as §1. A digest of the protocol: as §2

Substrate in data set [3]: CC[C@H](C)[C@H](NC(=O)[C@@H]1CCCN1C(=O)[C@H](CCC(=O)O)NC(=O)[C@H](C)NC(=O)[C@H](Cc1ccc(O)cc1)NC(=O)[C@H]1CCCN1C(=O)[C@H](CC(N)=O)NC(=O)[C@H](CC(=O)O)NC(=O)[C@H](CO)NC(=O)[C@@H]1CCCN1C(=O)[C@@H](N)CC(=O)O)C(=O)N[C@@H](CC(=O)O)C(=O)O
Described as §1. A digest of the protocol: as §2

Substrate in data set [4]: CC[C@H](C)[C@H](NC(=O)[C@H](CC(=O)O)NC(=O)[C@H](CCC(=O)O)NC(=O)[C@H](CCC(=O)O)NC(=O)[C@@H](N)CCC(=O)O)C(=O)N1CCC[C@@H]1C(=O)N[C@@H](Cc1ccc(O)cc1)C(=O)N[C@@H](CCC(=O)O)C(=O)N[C@H](C(=O)N[C@@H](CC(C)C)C(=O)N1CCC[C@H]1C(=O)N[C@@H](CC(=O)O)C(=O)O)C(C)C
Described as §1. A digest of the protocol:
as §2

Substrate in data set [5]: CC(C)[C@H](NC(=O)[C@H](CC(=O)O)NC(=O)[C@H](CCC(=O)O)NC(=O)[C@H](CC(N)=O)NC(=O)[C@@H](N)CC(=O)O)C(=O)N1CCC[C@@H]1C(=O)N[C@@H](Cc1ccc(O)cc1)C(=O)N[C@H](C(=O)N[C@@H](Cc1ccccc1)C(=O)N[C@@H](CCCCN)C(=O)N[C@H](C(=O)N1CCC[C@H]1C(=O)O)[C@@H](C)O)[C@@H](C)O
The data set is described as §1. The procedure, abridged:
as §2

Substrate in data set [6]: CC[C@H](C)[C@H](N)C(=O)N[C@@H](CCC(=O)O)C(=O)N[C@@H](CC(=O)O)C(=O)N1CCC[C@H]1C(=O)N1CCC[C@@H]1C(=O)N[C@@H](Cc1ccc(O)cc1)C(=O)N1CCC[C@@H]1C(=O)N[C@@H](Cc1ccc(O)cc1)C(=O)NCC(=O)N[C@@H](CC(N)=O)C(=O)N[C@@H](CC(=O)O)C(=O)N[C@@H](CO)C(=O)N[C@@H](CC(=O)O)C(=O)O
The data set is described as §1. A digest of the protocol:
as §2

Substrate in data set [7]: NCCCC[C@H](NC(=O)[C@H](CCCCN)NC(=O)[C@@H]1CCCN1C(=O)[C@H](Cc1ccc(O)cc1)NC(=O)[C@H]1CCCN1C(=O)[C@H](CCCCN)NC(=O)[C@H](CCCCN)NC(=O)[C@H](CCCCN)NC(=O)[C@@H](N)CCCCN)C(=O)O
The data set is described as §1. The procedure, abridged: as §2

Substrate in data set [8]: CC(C)C[C@@H](N)C(=O)NCC(=O)N[C@@H](CO)C(=O)N[C@@H](CCCNC(=N)N)C(=O)N[C@@H](C)C(=O)N1CCC[C@@H]1C(=O)N[C@H](Cc1ccc(O)cc1)C(=O)N1CCC[C@H]1C(=O)N[C@@H](Cc1cnc[nH]1)C(=O)N[C@H](Cc1ccccc1)C(=O)N[C@H](CS)C(=O)N[C@H](C)C(=O)O
The description is as §1. The procedure, abridged: as §2

Substrate in data set [9]: NCCCC[C@H](NC(=O)[C@H](CCCCN)NC(=O)[C@@H]1CCCN1C(=O)[C@H](Cc1ccc(O)cc1)NC(=O)[C@H]1CCCN1C(=O)[C@H](CCCCN)NC(=O)[C@H](CCCCN)NC(=O)[C@H](CCCCN)NC(=O)[C@@H](N)CCCCN)C(=O)O
Put plainly: Ratio of Kcat to Km for recombinant human N-terminal His-tagged PTP1B (1 to 321 residues) expressed in Escherichia coli BL21(DE3) cells.

Substrate in data set [10]: CC(C)[C@H](NC(=O)[C@@H](CCCCN)NC(=O)[C@@H](Cc1ccc(O)cc1)NC(=O)[C@H]1CCCN1C(=O)[C@H](Cc1ccc(O)cc1)NC(=O)[C@H]1CCCN1C(=O)[C@H](CCC(=O)O)NC(=O)[C@H](N)CCCCN)C(=O)N[C@H](CCCCN)C(=O)O
Put plainly: Substrate activity at PTP1B (unknown origin). Conditions: Homo sapiens; call rule not given here. The procedure, abridged: as §2

B1: Tyrosine-protein phosphatase non-receptor type 1 (Homo sapiens), P18031 (protein)
chain: MEMEKEFEQIDKSGSWAAIYQDIRHEASDFPCRVAKLPKNKNRNRYRDVSPFDHSRIKLHQEDNDYINASLIKMEEAQRSYILTQGPLPNTCGHFWEMVWEQKSRGVVMLNRVMEKGSLKCAQYWPQKEEKEMIFEDTNLKLTLISEDIKSYYTVRQLELENLTTQETREILHFHYTTWPDFGVPESPASFLNFLFKVRESGSLSPEHGPVVVHCSAGIGRSGTFCLADTCLLLMDKRKDPSSVDIKKVLLEMRKFRMGLIQTADQLRFSYLAVIEGAKFIMGDSSVQDQWKELSHEDLEPPPEHIPPPPRPPKRILEPHNGKCREFFPNHQWVKEETQEDKDCPIKEEKGSPLNAAPYGIESMSQDTEVRSRVVGGSLRGAQAASPAKGEPSLPEKDEDHALSYWKPFLVNMCVATVLTAGAYLCYRFLFNSNT
As usually defined, the Km is the concentration of substrate that gives half-maximal velocity. For the protein B1, the Km was 29.1 µM in [1]; 21.7 µM in data set [2]; 28.5 µM in data set [3]; 14.7 µM in data set [4]; 17.1 µM in data set [5]; 20.1 µM in [6]. In addition, the Km result in data set [7] is “Not Active”; in data set [8] it was greater than 300 µM; in data set [10], 12.7 µM. In addition, in data set [9], the kcat/Km entry was “Not Active”.
